ChEMBL document CHEMBL4616723, “Discovery of Antibacterials That Inhibit Bacterial RNA Polymerase Interactions with Sigma Factors” (J Med Chem, 2020)
≈ marks a conversion by molar mass, not a printed value. Calls of active or inactive are those of the source. No cut-off for these calls is given here.

Tests used:
[1] = system: Escherichia coli; assay: Antibacterial activity against Escherichia coli ATCC 25922 after 20 hrs by CLSI based-broth microdilution method; format: functional; settings: ATCC 25922, 20 h
[2] = system: Streptococcus pneumoniae; assay: Antibacterial activity against Streptococcus pneumoniae ATCC 49619 after 20 hrs by CLSI based-broth microdilution method; format: functional; settings: ATCC 49619, 20 h
[3] = system: Enterobacter cloacae; assay: Antibacterial activity against Enterobacter cloacae ATCC 13047 after 20 hrs by CLSI based-broth microdilution method; format: functional; settings: subsp. cloacae ATCC 13047, 20 h
[4] = system: Acinetobacter baumannii; assay: Antibacterial activity against Acinetobacter baumannii ATCC 19606 after 20 hrs by CLSI based-broth microdilution method; format: functional; settings: ATCC 19606 = CIP 70.34 = JCM 6841, 20 h
[5] = Inhibition of N-terminal SmBiT-fused Bacillus subtilis RNAP subunit beta' CH region expressed in Escherichia coli BL21(DE3)pLysS interaction with C- terminal LgBiT-fused Bacillus subtilis RNA polymerase sigma factor SigA expressed in Escherichia coli BL21(DE3)pLysS preincubated for 10 mins followed by RNA polymerase sigma factor SigA addition and measured after 10 mins by nano-glo luciferase assay
How it was run: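 Split-luciferase complementation in PBS: N-SmBiT-CH (2.5 μM stock) mixed with compound at desired concentrations, 10 min at 37 °C. C-LgBiT-σA (2.5 μM stock) then added, another 10 min at 37 °C. Equal volume of Nano-Glo substrate added and luminescence read. No-drug control included. Run in triplicate with technical repeats.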

[6] = system: Pseudomonas aeruginosa; assay: Antibacterial activity against Pseudomonas aeruginosa ATCC 27853 after 20 hrs by CLSI based-broth microdilution method; format: functional; settings: ATCC 27853, 20 h
[7] = system: Klebsiella pneumoniae; assay: Antibacterial activity against Klebsiella pneumoniae ATCC 700603 after 20 hrs by CLSI based-broth microdilution method; format: functional; settings: ATCC 700603, 20 h
[8] = system: Streptococcus agalactiae; assay: Antibacterial activity against Streptococcus agalactiae ATCC 12386 after 20 hrs by CLSI based-broth microdilution method; format: functional; settings: ATCC 12386, 20 h
[9] = system: Streptococcus pyogenes; assay: Antibacterial activity against Streptococcus pyogenes ATCC 19615 after 20 hrs by CLSI based-broth microdilution method; format: functional; settings: ATCC 19615, 20 h
[10] = system: Enterococcus faecalis; assay: Antibacterial activity against Enterococcus faecalis ATCC 19433 after 20 hrs by CLSI based-broth microdilution method; format: functional; settings: ATCC 19433, 20 h
[11] = system: Staphylococcus saprophyticus; assay: Antibacterial activity against Staphylococcus saprophyticus ATCC 15305 after 20 hrs by CLSI based-broth microdilution method; format: functional; settings: subsp. saprophyticus ATCC 15305, 20 h
[12] = Therapeutic index, ratio of CC50 for human A549 cells to MIC for Streptococcus pneumoniae ATCC 49619; format: toxicity; settings: read-out: TI
[13] = system: Staphylococcus epidermidis; assay: Antibacterial activity against Staphylococcus epidermidis ATCC 12228 after 20 hrs by CLSI based-broth microdilution method; format: functional; settings: ATCC 12228, 20 h
[14] = Haemolytic activity in human erythrocytes at 0.1 to 10 ug/ml relative to control; format: ADME, cell-based, Erythrocyte; settings: read-out: Activity
How it was run: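 Human erythrocytes washed in 150 mM NaCl, resuspended in PBS pH 7.4 (2% blood); compound at final 0.1, 1 and 10 μg/mL (0.5% DMSO) for 45 min at 37 °C, n = 6; spun at 500g, 4 °C; supernatant absorbance read at 540 nm; 1% Triton X-100 as positive and PBS as negative control; % lysis calculated.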

[15] = system: Staphylococcus aureus; assay: Antibacterial activity against Staphylococcus aureus ATCC 29213 after 20 hrs by CLSI based-broth microdilution method; format: functional; settings: ATCC 29213, 20 h
[16] = system: A549; assay: Cytotoxicity against human A549 cells after 48 to 72 hrs by MTT assay; format: cell-based
[17] = Therapeutic index, ratio of CC50 for human HepG2 cells to MIC for Streptococcus pneumoniae ATCC 49619; format: toxicity; settings: read-out: TI
[18] = system: Staphylococcus aureus; assay: Antibacterial activity against Staphylococcus aureus ATCC 25923 after 20 hrs by CLSI based-broth microdilution method; format: functional; settings: ATCC 25923, 20 h
[19] = system: HepG2; assay: Cytotoxicity against human HepG2 cells after 48 to 72 hrs by MTT assay; format: cell-based
[20] = Apparent permeability across apical to basolateral membrane in human Caco2 cells at 10 ug/ml by LC-MS/MS analysis; format: ADME, cell-based; settings: Caco-2
How it was run: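 Caco-2 monolayers grown 21–28 days on Transwell polycarbonate membranes, TEER ≥165 Ω cm2; preincubated 20 min at 37 °C in transport buffer; apical-to-basolateral transport only, pH 7.4 on both sides; receiver sampled over time under sink conditions; concentrations measured by LC–MS/MS.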

[21] = system: Streptococcus pneumoniae; assay: Antibacterial activity against Streptococcus pneumoniae ATCC 49619 after 16 to 20 hrs by CLSI based-broth microdilution method; format: functional
[22] = system: Streptococcus pneumoniae; assay: Antibacterial activity against Streptococcus pneumoniae ATCC 49619 assessed as reduction in pneumolysin release at 0.25 to 0.5 times MIC incubated for 16 to 20 hrs by Western blot analysis; format: functional, organism-based
How it was run: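 Overnight static culture in brain–heart infusion broth, with or without serially diluted compound; rifampicin and ceftriaxone controls at twofold dilutions from 2 to 0.002 μg/mL; untreated control. […] Western blot probed with rabbit polyclonal anti-pneumolysin (1:1000) and HRP anti-rabbit secondary, ECL chemiluminescence; band intensity normalized to untreated control.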

Row | SMILES | MIC [1] [µg/mL] | MIC [2] [µg/mL] | MIC [3] [µg/mL] | MIC [4] [µg/mL] | IC50 [5] [µM] | MIC [6] [µg/mL] | MIC [7] [µg/mL] | MIC [8] [µg/mL] | MIC [9] [µg/mL] | MIC [10] [µg/mL] | MIC [11] [µg/mL] | selectivity ratio [12] | MIC [13] [µg/mL] | MIC [15] [µg/mL] | CC50 [16] [µM] | selectivity ratio [17] | MIC [18] [µg/mL] | CC50 [19] [µM] | further results
1 | O=C(O)c1ccccc1C(=O)c1ccc(Sc2ccc(Cl)c(Cl)c2)cc1 | > 256 | 16 (≈ 39.7 µM) | > 256 | > 256 | 67 | > 256 | > 256 |  |  |  |  |  |  |  |  |  |  |  | 
2 | CN[C@H](CC(C)C)C(=O)N[C@H]1C(=O)N[C@@H](CC(N)=O)C(=O)N[C@H]2C(=O)N[C@H]3C(=O)N[C@H](C(=O)N[C@H](C(=O)O)c4cc(O)cc(O)c4-c4cc3ccc4O)[C@H](O)c3ccc(c(Cl)c3)Oc3cc2cc(c3O[C@@H]2O[C@H](CO)[C@@H](O)[C@H](O)[C@H]2O[C@H]2C[C@](C)(N)[C@H](O)[C@H](C)O2)Oc2ccc(cc2Cl)[C@H]1O [VANCOMYCIN] |  | 1 (≈ 0.69 µM) |  |  |  |  |  | 1 (≈ 0.69 µM) | 1 (≈ 0.69 µM) | 1 (≈ 0.69 µM) | 1 (≈ 0.69 µM) |  |  |  |  |  |  |  | 
3 | O=C(O)c1ccc(Cl)c(NCc2ccc(Sc3ccc(Cl)c(Cl)c3)c([N+](=O)[O-])c2)c1 | > 256 |  | > 256 | > 256 | 15 | > 256 | > 256 | 4 (≈ 8.27 µM) | 4 (≈ 8.27 µM) | 4 (≈ 8.27 µM) | 4 (≈ 8.27 µM) | 28 | 4 (≈ 8.27 µM) | 8 (≈ 16.5 µM) | 116 | 27 | 8 (≈ 16.5 µM) | 110 | hemolysis [14]: < 10%
4 | O=C(O)c1ccccc1NCc1ccc(Sc2ccc(Cl)c(Cl)c2)c([N+](=O)[O-])c1 | > 256 |  | > 256 | > 256 | 11.6 | > 256 | > 256 | 4 (≈ 8.9 µM) | 4 (≈ 8.9 µM) | 8 (≈ 17.8 µM) | 4 (≈ 8.9 µM) | 57 | 4 (≈ 8.9 µM) | 4 (≈ 8.9 µM) | 252 | 38 | 8 (≈ 17.8 µM) | 170 | hemolysis [14]: < 10%; Papp A→B at 10 ug/ml [20]: 36.2 ×10⁻⁶ cm/s
5 | Nc1ccccc1Sc1ccc(C(=O)c2ccccc2C(=O)O)cc1[N+](=O)[O-] | > 256 |  | > 256 | > 256 |  | > 256 | > 256 | > 256 | 256 (≈ 649 µM) | 256 (≈ 649 µM) | 256 (≈ 649 µM) |  | > 256 | > 256 |  |  | > 256 |  | 
6 | Nc1cc(Cl)ccc1Sc1ccc(C(=O)c2ccccc2C(=O)O)cc1[N+](=O)[O-] | > 256 |  | > 256 | > 256 |  | > 256 | > 256 |  |  |  |  |  |  |  |  |  |  |  | MIC [21]: 64 µg/mL (≈ 149 µM)
7 | CO[C@H]1/C=C/O[C@@]2(C)Oc3c(C)c(O)c4c(O)c(c(/C=N/N5CCN(C)CC5)c(O)c4c3C2=O)NC(=O)/C(C)=C\C=C\[C@H](C)[C@H](O)[C@@H](C)[C@@H](O)[C@@H](C)[C@H](OC(C)=O)[C@@H]1C [RIFAMPIN] |  | 0.0625 (≈ 0.0759 µM) |  |  |  |  |  | 0.03 (≈ 0.0365 µM) | 0.03 (≈ 0.0365 µM) | 4 (≈ 4.86 µM) | 0.03 (≈ 0.0365 µM) |  | 0.03 (≈ 0.0365 µM) | 0.03 (≈ 0.0365 µM) |  |  | 0.01 (≈ 0.0122 µM) |  | Activity [22]: Active
8 | O=C(O)c1c(Cl)cccc1NCc1ccc(Sc2ccc(Cl)c(Cl)c2)c([N+](=O)[O-])c1 | > 256 |  | > 256 | > 256 | 25.1 | > 256 | > 256 | 4 (≈ 8.27 µM) | 2 (≈ 4.13 µM) | 8 (≈ 16.5 µM) | 8 (≈ 16.5 µM) | 11 | 4 (≈ 8.27 µM) | 8 (≈ 16.5 µM) | 93.3 | 12 | 8 (≈ 16.5 µM) | 97.7 | 
